# Key:
# [1] = mean arterial blood pressure and heart rate during ischaemia–reperfusion; assay type: in vivo, rat; conditions: data not shown
# Method in brief: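 They were then dosed with test compound or vehicle for 5 days, with the last dose 2–3 h before surgery. Under pentobarbitone anaesthesia (60 mg/kg i.p.), MABP was recorded via a carotid artery cannula. The protocol was 20-min stabilisation, 45-min LCA occlusion, then 2-h reperfusion.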
# [2] = system: ischaemia–reperfusion injury in the rat; test: EPR free radical production from hearts after in vivo ischaemia–reperfusion; conditions: CP-H spin trap
# Method in brief: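 Hearts were excised after in vivo ischaemia–reperfusion (45 min/2 h) and perfused retrogradely with warmed, gassed Krebs–Henseleit. With the LCA snare re-tied, 10 μl of 10−1 M CP-H spin trap was injected above the heart and 500 μl perfusate (drops 6–11) collected, four times per heart and averaged. This was repeated with the snare released, then with 500 U SOD. Samples were incubated at 37 °C for 20 min and read by EPR.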
# [3] = system: ischaemia and reperfusion in the rabbit; conditions: in vivo; cited from earlier work
SMILES,effect on MABP pattern and MABP at end of ischaemia or reperfusion [1],free radical production from the AAR compared with placebo/vehicle [2],cardioprotection / infarct size [3]
"C[C@]12CC[C@@H]3c4ccc(O)cc4CC[C@H]3[C@@H]1CC[C@@H]2O [17βE2, 17β-oestradiol]",did not have a significant effect,Significantly fewer free radicals,–
"CCCc1c(-c2ccc(O)cc2)nn(-c2ccc(O)cc2)c1-c1ccc(O)cc1 [PPT, 4,4,4-4 propyl-(1H)-pyrazole 1,3,5-triyltrisphenol]",–,–,reduced infarct size

# — publication PMC2386536 (The Journal of Endocrinology, 2008)
